The data set is described as follows: Toxicity liver stage against HepG2, at 10uM. The class given is cell-based. Details: test concentration 10 uM, cell line HepG2-A16-CD81EGFP. The conditions noted are these: human, HepG2-A16-CD81EGFP cells; read-out: INHIBITION
In a few lines: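 Uninfected HepG2-A16-CD81EGFP cells, 3 × 10^3 per well, 1536-well, plated on prespotted compound at 10 μM final, parasite-free screening media added to match infected plates; puromycin 10 μM positive, DMSO 0.5% negative; run in parallel with 48 h PbLuc assay at 37 °C, 5% CO2; viability by CellTiter-Glo luminescence, normalized to controls.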
Turning to `O=S(=O)(c1ccc(F)cc1)N1CCCn2cnc(CN3CCCC3)c2C1`, the cytotoxicity at 10 µM amounted to 7.78%.

Consider `COc1ccc2c(c1)CCCN2C(=O)NC1CCCCNC1=O` (stereo not drawn), for which the cytotoxicity at 10 µM is -139%. The same measure for `Cn1cc(N2CC3(CCN(CC4CC4)CC3)OCC2=O)cn1`: -6.86%; for `Cc1cccc(C)c1OC1CN(Cc2cnc(-c3ccco3)nc2)C1`: 6.17%. In the case of `CN1CCCN(S(=O)(=O)c2cnn(C)c2)c2cc(Cl)ccc21` it was 7.41%; in that of `Cc1cncc(C2CCCN2CC(N)=O)n1` (stereo not drawn), -5.3%; in that of `COc1cc(-n2cccc2)c(Cl)cc1C(N)=O`, -10.4%. As for `Cc1nc(-c2noc3ccc(C(=O)NCCN4CCOCC4)cc23)co1`, the cytotoxicity at 10 µM was 15%. In the case of `O=C1N(CCCc2ccccc2)CCCC12CCN(C(CO)CO)C2` (stereo not drawn) it was -4.14%. The same measure for `CN(Cc1cccs1)C(=O)c1ccc(=O)n(C)c1`: -13.2%. On to `CN1C[C@@H](n2cnc(-c3ccccc3)c2-c2ncc[nH]2)C[C@H]1C(=O)O`, for which the cytotoxicity at 10 µM is -4.75%. `CCN1CCOCC12CCN(C(=O)C1CCC1)CC2`: the cytotoxicity at 10 µM was -1.39%. As to `CCO[C@H]1CN(C)C[C@@H]1NC(=O)c1cc(C)nc2c(C)c(C)ccc12`, the cytotoxicity at 10 µM was determined as 1.64%. In the case of `CN1CCCC(N(C)C(=O)c2ccc(NC(=O)c3cc[nH]n3)cc2)C1` (stereo not drawn) it was 0.624%; in that of `Cc1cnc(C(=O)N2CCc3ncnc(-c4cnn(C)c4)c3CC2)cn1`, 0.588%.

In the case of `O=C(N1CCCO1)[C@@]12CCO[C@@H]1CCN(Cc1ccc(F)cc1)C2`, the cytotoxicity at 10 µM is -6.1%. The same measure for `Cc1noc(CN(C)Cc2ccc3c(c2)OCO3)n1`: -13.2%.

In the case of `CC(C)c1ccc(CNC(C)c2ccc(S(C)(=O)=O)cc2)cc1` (stereo not drawn), the cytotoxicity at 10 µM came out at 13.9%. Take `CSCCCn1ccnc1-c1cccc(C#N)c1`: the cytotoxicity at 10 µM was -13.3%. The same measure for `Cn1c(N)nnc1SCc1cc(Br)ccc1Cl`: -21.7%.

With `Cc1cc(C)cc(C2(C(=O)NCC3CCN(CC(F)(F)F)C3)CC2)c1` (stereo not drawn), the cytotoxicity at 10 µM was -1.62%. On to `CN(CC1CCCO1)C1CCN(CCc2ccccn2)CC1` (stereo not drawn), for which the cytotoxicity at 10 µM is -5.6%.

Consider `COc1ccc2c(c1)CCCN2C(=O)c1cccc(N(C)C)c1`, for which the cytotoxicity at 10 µM was 62.8%. The same measure for `Cc1cc(C(=O)Nc2cccn(Cc3ccc(F)cc3)c2=O)no1`: 3.15%.

`CC(=O)N1CCC2(CCN(CC(C)C)C2)C1` (stereo not drawn): the cytotoxicity at 10 µM worked out at 5.41%. In the case of `c1cc(-c2cnccn2)cc(-c2ccn(CCN3CCCC3)n2)c1` it was -11.5%. In the case of `CCSc1ncc(-c2cc(C3CC3)nc(N)c2C#N)cn1`, the cytotoxicity at 10 µM amounted to 6.99%. For the molecule `CC(C)CCC(=O)N1CCN(C(C)c2nnc(CC(C)C)o2)CC1` (stereo not drawn), the cytotoxicity at 10 µM was -8.82%.

In the case of `CCn1nc(C)cc1C(=O)NCc1nc(C)no1`, the cytotoxicity at 10 µM was found to be 0.304%. The same measure for `CCC(=O)N1CCC2(CC1)C(c1cccnc1)CC(=O)N2CCOC` (stereo not drawn): -94.1%. For `O=C(c1cccc(Cl)c1)N1CC[C@H]2[C@H]1CCN2CC1CC1`, the cytotoxicity at 10 µM is -75%. The same measure for `CN1CCCC1c1cncc(C(=O)NCc2ccccc2)n1` (stereo not drawn): -1.67%. The same measure for `Cc1ccc2oc(SCC(N)=O)nc2n1`: 9.65%. As for `CC(C#N)CN(C)C(=O)c1cn(-c2ccc(Br)cc2)cn1` (stereo not drawn), the cytotoxicity at 10 µM came to 13.6%.

Consider `CCCn1nc2c(cc1=O)CN(Cc1nc(CCOC)no1)CC2`, for which the cytotoxicity at 10 µM is -2.7%.

For `OC(COCc1ccccc1)CSc1nnc2ccccn12` (stereo not drawn), the cytotoxicity at 10 µM is 2.95%. The same measure for `NC(=O)C1CCN(c2nc3nccc(-c4ccccn4)c3c(=O)[nH]2)CC1`: -9.24%; for `O=C1CCCc2nccc(-c3ccccc3)c21`: 3.15%; for `CC(=O)N1CCCCC[C@@H]2[C@@H]1[C@H](c1cccc(F)c1)CN2C(C)=O`: 5.21%. The same measure for `Cc1cncc(CN2CC[C@@](O)(CNC(=O)c3c[nH]cn3)[C@H](O)C2)c1`: -1.68%; for `CCCn1cc(-c2cc(-c3c[nH]cn3)c(C#N)c(N)n2)c(C)n1`: 10.3%; for `Cc1cc(C)n(-c2cncc(N3CCN(C(=O)CN(C)C)CC3)n2)n1`: -2.09%. In the case of `CC1CN(CC(=O)NCc2ccccn2)CCN1Cc1nccn1C` (stereo not drawn) it was -4.07%; in that of `Cc1cc(C)nc(N2CCN(Cc3cc4n(n3)CCNC4)CC2)n1`, -8.46%; in that of `CN(C)[C@@H]1CO[C@H](CNC(=O)c2ccccc2)[C@H]1O`, -1.9%.

`Nc1ccnc(N2CCC(c3nccn3CC3CC3)CC2)n1`: the cytotoxicity at 10 µM was -0.0638%. In the case of `CCCN1C(=O)c2ccccc2C1OC` (stereo not drawn), the cytotoxicity at 10 µM was -10.1%. Turning to `c1ccc(Cn2ccnc2CN2CCOC(Cn3cccn3)C2)cc1` (stereo not drawn), the cytotoxicity at 10 µM is -3.78%.

As for `COCCN(Cc1ccncc1)C(=O)C1COc2ccccc2C1` (stereo not drawn), the cytotoxicity at 10 µM was 6.77%. `Cc1nc(CC(=O)NS(=O)(=O)c2cccc3cnccc23)cs1`: the cytotoxicity at 10 µM turned out to be 5.75%. The same measure for `CC(COc1ccccc1F)NC(=O)N[C@@H]1C=C[C@H](CO)C1` (stereo partly drawn): 3.53%; for `COc1ccc(C(C)NCc2cccs2)cc1Cn1cccn1` (stereo not drawn): 10.2%; for `CCCN1CCN(C(=O)CCn2nc(C(F)(F)F)c(Br)c2C)CC1`: -8.71%. Consider `COc1ccc(CN2CCC(C(N)=O)C2)c(Br)c1OC` (stereo not drawn), for which the cytotoxicity at 10 µM was 5.15%.

As for `O=C(C(NCc1cccc(F)c1F)c1ccccc1)N1CCOCC1` (stereo not drawn), the cytotoxicity at 10 µM was found to be 8.61%. In the case of `CC(=O)N1CCO[C@@H]2CN(S(=O)(=O)c3ccc(F)cc3)CC[C@@H]2C1` it was 13.7%; in that of `COc1ccc(-c2cccc3c2OC(CN)C3)cc1F` (stereo not drawn), -51.4%. The same measure for `CC(C)Cc1nnc(SCC(=O)O)n1-c1ccc(F)cc1F`: -6.13%; for `COc1coc(CN2CCCC(CCc3ccc(F)cc3)C2)cc1=O` (stereo not drawn): 2.16%.

On to `O=C(Nc1ccc(-c2ccccc2)cn1)C1CCCN1C(=O)C1CC1` (stereo not drawn), for which the cytotoxicity at 10 µM is -1.6%. The same measure for `CN(C)CCNCC1CCOC(C)(C)C1` (stereo not drawn): -9.35%; for `CCC(CC)C(CNC(=O)Nc1cnn(CCOC)c1)N(C)C` (stereo not drawn): -6.87%. The same measure for `Cc1nc(C)c(CC(=O)N2CCC(c3ccn4nccc4n3)CC2)s1`: -0.743%. In the case of `Cc1noc(C)c1-c1cncc(C2CCCN2Cc2cncnc2)n1` (stereo not drawn) it was 5.25%.

Regarding `Cc1nsc(NC(=O)N2CCCCC2CCO)n1` (stereo not drawn), the cytotoxicity at 10 µM was -45.7%. Regarding `COc1ccc(CN)c(OC(F)F)c1`, the cytotoxicity at 10 µM is -41.7%. In the case of `CCOC(C)c1noc(CN2CCN(Cc3cccc(F)c3)CC2)n1` (stereo not drawn) it was 7.66%; in that of `COCCn1/c(=N\C(=O)CN(C)S(C)(=O)=O)sc2cc(Cl)ccc21`, -13.7%. Take `Cc1nc2sccn2c1C(=O)N1CCc2[nH]cnc2C1`: the cytotoxicity at 10 µM was -6.11%.

Regarding `CCCc1nc(C)cc(NC(C)Cc2cnccn2)n1` (stereo not drawn), the cytotoxicity at 10 µM was -0.166%. The same measure for `N#Cc1cccnc1NCCNC(=O)N1CCCC(C(F)(F)F)C1` (stereo not drawn): -3.76%; for `CCOCc1ncn2c1CN(S(=O)(=O)c1cccs1)CCC2`: 9.52%; for `Cn1cc(CN2C[C@@H]3COC[C@]3(CNC(=O)c3ccco3)C2)cn1`: -73.1%. In the case of `Cc1cccc(-n2cc(C(=O)N3CCn4c(C)nnc4C3)nn2)c1` it was -10.1%; in that of `Cc1ccc(CN(C)C(=O)CN2CCCC(Cn3cncn3)C2)cc1` (stereo not drawn), -6.41%. The same measure for `O=C(c1cccc(S(=O)(=O)NCCc2cscn2)c1)N1CCOCC1`: 5.67%. As to `CCC(=O)Nc1ccc2c(c1)CN(C(=O)c1ccco1)CC2`, the cytotoxicity at 10 µM came to 5.84%. In the case of `O=C(NCc1cn2c(n1)CN(Cc1ccncc1)CC2)C1CCC1` it was 6.76%; in that of `CC(C)c1ccc(O)c(C(=O)NCc2cc[nH]n2)c1`, -1.49%; in that of `Cc1ncc(Cl)c(C(=O)N2CC(=O)N(C)c3ccccc32)n1`, 5.35%. In the case of `CC(C)C(=O)N1Cc2ccccc2CC2(CCCCN2C)C1` (stereo not drawn) it was 9.15%. `N#Cc1ccc(N2CCN(C(=O)c3cc(C4CC4)[nH]n3)CC2)c(F)c1`: the cytotoxicity at 10 µM worked out at 1.94%.

Take `Cc1cc(NC(=O)NC(C)(C)c2nc(C)c(C)s2)no1`: the cytotoxicity at 10 µM was -1.95%. For the molecule `Cc1ccc(Oc2ncccc2C(=O)N(C)CCCN(C)C)c(C)c1`, the cytotoxicity at 10 µM was -1.16%.

Take `O=C(NC[C@]1(O)CN(Cc2ccccc2F)C[C@H]1O)c1cscn1`: the cytotoxicity at 10 µM is -12%.

As for `O=C(c1ccccc1C1CCNC1)N1CCC(N2CCC(O)CC2)CC1` (stereo not drawn), the cytotoxicity at 10 µM is -8.3%.

As to `COc1ccc(CNC(=O)NCc2cc(C)oc2C)cc1`, the cytotoxicity at 10 µM is -6%. The same measure for `O=C1NCC2(CCN(C(=O)c3ccc4c(c3)CCCO4)CC2)O1`: -5.8%; for `Cc1ccc(CN2CCn3c(CNS(C)(=O)=O)nnc3C2)s1`: -67.7%.

Turning to `Cc1nc(C2(NCc3ccc(C#N)cc3F)CCCCC2)no1`, the cytotoxicity at 10 µM is -11.2%.

In the case of `COc1ccc(Br)cc1CCC(=O)N1CCCC(O)C1` (stereo not drawn), the cytotoxicity at 10 µM amounted to 5.66%.

Take `CC(C)N(C)C(=O)C1=NOC2(CCN(C(=O)c3ccccn3)C2)C1` (stereo not drawn): the cytotoxicity at 10 µM is -13.4%. In the case of `c1ccc(CSc2nnc(C3CC3)s2)nc1` it was 0.873%; in that of `O=C(c1cccnc1)N1CCn2nnc(COc3ccccn3)c2C1`, -76.2%. The same measure for `Cc1ncsc1C(=O)NCc1ccnc(OCC(F)(F)F)c1`: -1.37%; for `Cc1ccccc1C1(C(=O)NCCN2CCOCC2)CCOCC1`: -3.07%. In the case of `Cn1c(NCC(O)c2ccc(F)cc2)c(C#N)c(=O)n(C)c1=O` (stereo not drawn) it was -7.57%; in that of `Cc1cc(CN(C)C(=O)Nc2cnc3c(c2)c(C)nn3C)no1`, 3.77%.

These data come from ChEMBL document CHEMBL4513216, “Probing the Open Global Health Chemical Diversity Library for Multistage-Active Starting Points for Next-Generation Antimalarials” (ACS Infect Dis, 2020).
